How the values were obtained:
[1] = Cytotoxicity against human H460M cancer cell line was determined after 144 hr; format: functional, cell-based; conditions: Cancer cell lines
How it was run: (§1)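 MTT colorimetric assay. Cells seeded by growth characteristics and preincubated 24 h, then exposed to drug for 1 h or 144 h at 37 °C, 5% CO2. H460M, MKN45 and PC-3 were grown in RPMI 1640 with 10% FCS. HCT116 was grown in D-MEM with 10% FBS and 2 mM glutamine.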

MKN-45 = assay: Cytotoxicity against human MKN45 cancer cell line was determined after 144 hr; format: functional, cell-based; conditions: MKN-45, 144 h; how it was run: as §1
LoVo [2] = assay: Ratio of IC50 against sensitive LoVo cell line and that of doxorubicin resistance LoVo cell line was determined after 1 hr exposure; format: functional, Homo sapiens
LoVo [3] = assay: Cytotoxicity against doxorubicin resistant LoVo cell line was determined against 144 hrs; format: functional, cell-based; conditions: Homo sapiens
How it was run: (§2)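 MTT assay on doxorubicin-sensitive LoVo and resistant LoVo/Dx cells, 24 h preincubation, then 1 h or 144 h drug exposure at 37 °C, 5% CO2. IC50 in nM. Resistance index is IC50 on LoVo/Dx divided by IC50 on LoVo.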

Nucleic Acid = assay: Binding site preference is determined as the ratio of Poly (dA-dT)2 to Poly (dG-dC)2; format: nucleic-acid assay
How it was run: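 Ethidium displacement fluorometry at pH 7.0 (10 mM Na2HPO4, 10 mM NaH2PO4, 1 mM EDTA) with 1.26 μM ethidium bromide and 1 μM [poly(dA-dT)]2 or [poly(dG-dC)]2, 20 °C. Ex 546 nm, em 595 nm, drug added serially from a DMSO stock. Preference taken from the [AT]/[GC] ratio of C50 values, counted significant only below 0.7 or above 1.3.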

SNB-19 [4] = assay: Percent growth of CNS SNB-19 cell line was determined at 10e-5 M concentration after 48 hr of exposing; format: functional, Homo sapiens
How it was run: (§3)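 NCI sulforhodamine B screen. Cells seeded by growth rate, 24 h drug-free, then 48 h exposure to 10^-8, 10^-6 or 10^-5 M. Protein-stain optical density expressed as percent growth relative to untreated control (100%); negative values indicate cell kill.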

HCT-116 = assay: Cytotoxicity against human HCT116 cancer cell line was determined after 144 hr; format: functional, cell-based; conditions: HCT-116, 144 h; how it was run: as §1
DU-145 [5] = assay: Percent growth of prostate DU-145 cell line was determined at 10e-6 M concentration after 48 hr of exposing; format: functional, Homo sapiens
DU-145 [6] = assay: Percent growth of prostate DU-145 cell line was determined at 10e-8 M concentration after 48 h of exposing; format: functional, Homo sapiens
[7] = Percent growth of melanoma LOX IMV1 cell line was determined at 10e-5 M concentration after 48 hr of exposing; format: functional, Homo sapiens; how it was run: as §3
[8] = Percent growth of melanoma LOX IMV1 cell line was determined at 10e-6 M concentration after 48 hr of exposing; format: functional, Homo sapiens; how it was run: as §3
[9] = Percent growth of melanoma LOX IMV1 cell line was determined at 10e-8 M concentration after 48 hr of exposing; format: functional, Homo sapiens; how it was run: as §3
LoVo [10] = assay: (§4) Cytotoxicity against doxorubicin resistant LoVo cell line was determined against 1 hour; format: functional, cell-based; conditions: Homo sapiens; how it was run: as §2
PC-3 = assay: Cytotoxicity against human PC3 cancer cell line was determined after 144 hr; format: functional, cell-based; conditions: PC-3, 144 h; how it was run: as §1
LoVo [11] = assay: Cytotoxicity against human LoVo cancer cell line was determined after 144 hr; format: functional, cell-based; how it was run: as §2
SNB-19 [12] = assay: Percent growth of CNS SNB-19 cell line was determined at 10e-6 M concentration after 48 hr of exposing; format: functional, Homo sapiens; how it was run: as §3
SNB-19 [13] = assay: Percent growth of CNS SNB-19 cell line was determined at 10e-8 M concentration after 48 hr of exposing; format: functional, Homo sapiens; how it was run: as §3
786-0 [14] = assay: Percent growth of renal 786-O cell line was determined at 10e-5 M concentration after 48 hr of exposing; format: functional, Homo sapiens; how it was run: as §3
786-0 [15] = assay: Percent growth of renal 786-O cell line was determined at 10e-6 M concentration after 48 h of exposing; format: functional, Homo sapiens; how it was run: as §3
786-0 [16] = assay: Percent growth of renal 786-O cell line was determined at 10e-8 M concentration after 48 h of exposing; format: functional, Homo sapiens; how it was run: as §3
MCF7 [17] = assay: Percent growth of breast MCF-7 cell line was determined at 10e-6 M concentration after 48 h of exposing; format: functional, Homo sapiens
MCF7 [18] = assay: Percent growth of breast MCF-7 cell line was determined at 10e-8 M concentration after 48 hr of exposing; format: functional, Homo sapiens
SW-620 [19] = assay: Percent growth of colon SW-620 cell line was determined at 10e-5 M concentration after 48 hr of exposing; format: functional, Homo sapiens; how it was run: as §3
SW-620 [20] = assay: Percent growth of colon SW-620 cell line was determined at 10e-6 M concentration after 48 hr of exposing; format: functional, Homo sapiens; how it was run: as §3
SW-620 [21] = assay: Percent growth of colon SW-620 cell line was determined at 10e-8 M concentration after 48 hr of exposing; format: functional, Homo sapiens; how it was run: as §3
NCI-H460 [22] = assay: Percent growth of lung NCI-H460 cell line was determined at 10e-5 M concentration after 48 hr of exposing; format: functional, Homo sapiens; how it was run: as §3
NCI-H460 [23] = assay: Percent growth of lung NCI-H460 cell line was determined at 10e-6 M concentration after 48 hr of exposing; format: functional, Homo sapiens; how it was run: as §3
NCI-H460 [24] = assay: Percent growth of lung NCI-H460 cell line was determined at 10e-8 M concentration after 48 hr of exposing; format: functional, Homo sapiens; how it was run: as §3
MOLT-4 [25] = assay: Percent growth of leukemia MOLT-4 cell line was determined at 10e-5 M concentration after 48 hr of exposing; format: functional, Homo sapiens; how it was run: as §3
MOLT-4 [26] = assay: Percent growth of leukemia MOLT-4 cell line was determined at 10e-6 M concentration after 48 h of exposing; format: functional, Homo sapiens; how it was run: as §3
MOLT-4 [27] = assay: Percent growth of leukemia MOLT-4 cell line was determined at 10e-8 M concentration after 48 hr of exposing; format: functional, Homo sapiens; how it was run: as §3
OVCAR-4 [28] = assay: Percent growth of ovarian OVCAR-4 cell line was determined at 10e-5 M concentration after 48 hr of exposing; format: functional, Homo sapiens; how it was run: as §3
OVCAR-4 [29] = assay: Percent growth of ovarian OVCAR-4 cell line was determined at 10e-6 M concentration after 48 hr of exposing; format: functional, Homo sapiens; how it was run: as §3
OVCAR-4 [30] = assay: Percent growth of ovarian OVCAR-4 cell line was determined at 10e-8 M concentration after 48 hr of exposing; format: functional, Homo sapiens; how it was run: as §3
DU-145 [31] = assay: Percent growth of prostate DU-145 cell line was determined at 10e-5 M concentration after 48 hr of exposing; format: functional, Homo sapiens
[32] = Cytotoxicity against human LoVo cancer cell line was determined after 1 hr; format: cell-based; how it was run: as §2
[33] = Cytotoxicity against human H460M cancer cell line was determined after 1 hr; format: cell-based; conditions: Cancer cell lines; how it was run: as §1
[34] = Cytotoxicity against human MKN45 cancer cell line was determined after 1 hr; format: cell-based; conditions: Cancer cell lines; how it was run: as §1
[35] = Cytotoxicity against human HCT116 cancer cell line was determined after 1 hr; format: cell-based; conditions: HCT-116, 1 h; how it was run: as §1
HT-29 = assay: Cytotoxicity is determined as the concentration required to inhibit the growth of human colon adenocarcinoma (HT-29) cell line; format: functional, cell-based
MCF7 [36] = assay: Percent growth of breast MCF-7 cell line was determined at 10e-5 M concentration after 48 hr of exposing; format: functional, Homo sapiens
[37] = Cytotoxicity against human PC3 cancer cell line was determined after 1 hr; format: cell-based; conditions: Cancer cell lines; how it was run: as §1
[38] = as §4; format: cell-based; conditions: Homo sapiens; how it was run: as §2

## CN(C)CCN1Nc2c3ccccc3nc3c(C(=O)NCCCN(C)CCCNC(=O)c4ccc5c6c(c7ccccc7nc46)NN5CCN(C)C)ccc1c23
[1]
  IC50: 4.4 nM
MKN-45
  IC50: 0.6 nM
LoVo [2]
  Resistance index: 24
LoVo [3]
  IC50: 400 nM
Nucleic Acid
  Binding site preference: 2.1
SNB-19 [4]
  Growth: -31%
HCT-116
  IC50: 19 nM
DU-145 [5]
  Growth: -23%
DU-145 [6]
  Growth: 25%
[7]
  Growth: -57%
[8]
  Growth: 5%
[9]
  Growth: 22%
LoVo [10]
  IC50: 3.6 µM
PC-3
  IC50: 6 nM
LoVo [11]
  IC50: 1.1 nM
SNB-19 [12]
  Growth: -7%
SNB-19 [13]
  Growth: 40%
786-0 [14]
  Growth: -48%
786-0 [15]
  Growth: 5%
786-0 [16]
  Growth: 30%
MCF7 [17]
  Growth: 2%
MCF7 [18]
  Growth: 18%
SW-620 [19]
  Growth: -45%
SW-620 [20]
  Growth: 14%
SW-620 [21]
  Growth: 37%
NCI-H460 [22]
  Growth: -53%
NCI-H460 [23]
  Growth: -6%
NCI-H460 [24]
  Growth: 12%
MOLT-4 [25]
  Growth: -27%
MOLT-4 [26]
  Growth: 7%
MOLT-4 [27]
  Growth: 28%
OVCAR-4 [28]
  Growth: -40%
OVCAR-4 [29]
  Growth: -17%
OVCAR-4 [30]
  Growth: 41%
DU-145 [31]
  Growth: -40%
[32]
  IC50: 150 nM
[33]
  IC50: 7.2 nM
[34]
  IC50: 6.8 nM
[35]
  IC50: 12 nM
HT-29
  IC50: 3 nM
MCF7 [36]
  Growth: -35%
[37]
  IC50: 12 nM

## COc1ccc2c(c1)c(=O)c1c(NCCCN(C)CCCNc3ccc4c(=O)n(CCN(C)C)c(=O)n5c6ccc(OC)cc6c(=O)c3c45)ccc3c(=O)n(CCN(C)C)c(=O)n2c31
[1]
  IC50: < 0.001 nM
MKN-45
  IC50: 0.0028 nM
LoVo [2]
  Resistance index: 4.2
LoVo [3]
  IC50: 7.6 nM
Nucleic Acid
  Binding site preference: 2.1
SNB-19 [4]
  Growth: -48%
HCT-116
  IC50: 0.66 nM
DU-145 [5]
  Growth: 3%
DU-145 [6]
  Growth: 40%
[7]
  Growth: -91%
[8]
  Growth: -34%
[9]
  Growth: 26%
PC-3
  IC50: 1.2 nM
[38]
  IC50: 76 nM
LoVo [11]
  IC50: 0.95 nM
SNB-19 [12]
  Growth: 14%
SNB-19 [13]
  Growth: 38%
786-0 [14]
  Growth: -79%
786-0 [15]
  Growth: 10%
786-0 [16]
  Growth: 37%
MCF7 [17]
  Growth: -3%
MCF7 [18]
  Growth: 39%
SW-620 [19]
  Growth: -49%
SW-620 [20]
  Growth: -2%
SW-620 [21]
  Growth: 30%
NCI-H460 [22]
  Growth: -87%
NCI-H460 [23]
  Growth: -20%
NCI-H460 [24]
  Growth: 14%
MOLT-4 [25]
  Growth: -62%
MOLT-4 [26]
  Growth: -33%
MOLT-4 [27]
  Growth: 6%
OVCAR-4 [28]
  Growth: -72%
OVCAR-4 [29]
  Growth: -37%
OVCAR-4 [30]
  Growth: 0%
DU-145 [31]
  Growth: -66%
[32]
  IC50: 18 nM
[33]
  IC50: 0.06 nM
[34]
  IC50: 0.05 nM
[35]
  IC50: 0.85 nM
HT-29
  IC50: < 0.1 nM
MCF7 [36]
  Growth: -63%
[37]
  IC50: 4.7 nM

From ChEMBL document CHEMBL1138784, “Rational design, synthesis, and biological evaluation of bis(pyrimido[5,6,1-de]acridines) and bis(pyrazolo[3,4,5-kl]acridine-5-carboxamides) as new anticancer agents” (J Med Chem, 2004)
